This is a sample that favours compounds with a hit; in the whole collection about 2% have one here.
VLA-4 inh – inhibition in a human VLA-4 binding assay; P13612; VLA-4 expressing cells, ligand binding flow cytometry; inhibition, % (about 7 µM as worked out from the volumes in the protocol); 330,000 tested, 0.2% active; in the data active means inhibition above about 50%
DAGLB inh – diacylglycerol lipase beta (human) inhibition; AID 504411; Q8NCG7; inhibition, % at 5.17 µM; 340,000 tested, 0.059% active; HEK293T DAGLB membrane lysate, EnzChek fluorogenic substrate; in the data active means inhibition above about 34%;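 further: 0% = enzyme with vehicle and 100% = wells lacking enzyme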
Target sequence (Q8NCG7 whole entry, looked up): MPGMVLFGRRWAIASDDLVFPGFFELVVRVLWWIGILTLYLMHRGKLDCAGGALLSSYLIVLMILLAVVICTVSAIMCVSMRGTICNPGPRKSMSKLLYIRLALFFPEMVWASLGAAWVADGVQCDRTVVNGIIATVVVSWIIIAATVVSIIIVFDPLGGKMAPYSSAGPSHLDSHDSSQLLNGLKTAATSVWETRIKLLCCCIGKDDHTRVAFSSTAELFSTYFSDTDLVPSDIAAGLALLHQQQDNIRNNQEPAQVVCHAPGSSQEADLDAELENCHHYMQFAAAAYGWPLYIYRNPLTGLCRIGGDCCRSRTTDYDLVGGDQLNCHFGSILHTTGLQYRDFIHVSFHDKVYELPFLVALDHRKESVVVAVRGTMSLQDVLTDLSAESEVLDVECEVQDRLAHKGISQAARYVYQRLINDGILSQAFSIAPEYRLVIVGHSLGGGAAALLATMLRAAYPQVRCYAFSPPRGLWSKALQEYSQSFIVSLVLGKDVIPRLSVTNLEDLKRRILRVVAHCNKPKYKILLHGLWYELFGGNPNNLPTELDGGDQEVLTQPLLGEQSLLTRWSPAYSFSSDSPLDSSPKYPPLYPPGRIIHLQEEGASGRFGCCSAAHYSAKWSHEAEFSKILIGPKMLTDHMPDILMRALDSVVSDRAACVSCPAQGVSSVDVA
FGF22 binding-1 – binders of recombinant human FGF22 by thermal shift. AID 651658. SYPRO orange fluorescence; percent of sucrose octasulfate shift, DMSO zero. 340,000 tested, 1.5% active. activity (Tm shift, normalised), % at 9.99 µM. Q9HCT0;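 active means mean Tm shift, scaled 0 neutral to 100 positive control, at about 1.3% or above, every replicate too, limit read from the data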
MT1-MMP act inh – blocks activation of human MT1-MMP; P50281; HT1080 RFP-PRO-GFP cells, GFP/RFP ratio fluorescence, overnight; percent of plate control window, DMSO zero; GFP/RFP ratio change, % at 20 µM; 360,000 tested, 0.061% active; AID 651647;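 active means GFP/RFP ratio change of at least 30% with cell ATP level not reduced by more than half and red fluorescence within 50% of control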
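system = RFP-PRO-GFP reporter HT1080 cells | dosing = 20 µM single dose, 1% DMSO | timing = overnight cell settling, then overnight compound exposure, 37 °C, 5% CO2 | read-out basis = GFP/RFP fluorescence ratio | controls = DMSO and RFP-L50D-GFP cell wells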
Granule exo inh – blocks lytic granule exocytosis; AID 651702; 360,000 tested, 0.66% active; inhibition, % at 10 µM; TALL-104 LAMP-1 surface exposure, flow cytometry; cells stimulated with thapsigargin and PMA;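 active means inhibition above about 55%, limit read from the data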
ABCB6 inh 2 – inhibitors of human ABC transporter ABCB6. Q9NP58. K562-ABCB6 porphyrin accumulation, flow cytometry, 1 h; active compounds read low. fluorescence ratio to DMSO, % at 10 µM. 360,000 tested, 0.19% active. AID 602162;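 active means fluorescence ratio to DMSO below 75%, the collection mean minus 3 SD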;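 further: signal is porphyrin accumulated inside mitochondria; 100% equals median channel fluorescence of DMSO control wells; lower ratio means ABCB6 inhibition with less porphyrin fluorescence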
VLA-4 allo CP – confirmation of allosteric modulators of human VLA-4 integrin; shares compounds with VLA-4 inh; U937 cells, HUTS-21 LIBS mAb binding, flow cytometry; LDV ligand present at threefold Kd; inhibition, % at 6.7 µM; 1,300 tested, 2% active; in the data active means inhibition above about 40%;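 further: 0% = ligand without compound and 100% = no ligand background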
DAGLB inh conf – DAGLB (human) inhibition, confirmation screen. inhibition, % at 5.17 µM. AID 504445. shares compounds with DAGLB inh. 190 tested, 73% active. HEK293T DAGLB membrane lysate, EnzChek fluorogenic substrate;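 active means mean inhibition over triplicate wells above a set limit taken from the primary lipase screen, cut at about 34% in these data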;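 further: 0% = DAGLB with DMSO and 100% = wells lacking DAGLB enzyme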
ABCB6 blocker 1 – blocks the human ABCB6 transporter | shares compounds with ABCB6 inh 2 | ratio response (% of DMSO), % at 10 µM | K562-ABCB6 porphyrin accumulation, flow cytometry, 1 h; active compounds read low | AID 602430 | 700 tested, under 10 active;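 active means repeat-averaged ratio response below 75% of DMSO, the collection mean minus 3 SD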;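 further: median porphyrin fluorescence at 575 nm with 488 nm excitation from mitochondria; lower ratio means less porphyrin signal so ABCB6 inhibition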
FGF22 binding-2 – binds human FGF22 shifting its melting temperature; AID 720646; thermal shift activity, °C (ΔTm) at 38 µM; shares compounds with FGF22 binding-1; recombinant FGF22 thermal shift, SYPRO orange fluorescence; 1,000 tested, 2% active;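 active means fitted rise in melting shift crosses a set limit at or below the top valid dose tested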
SYPRO no-protein – shows thermal shift signal without protein, FGF22 counter-screen; shares compounds with FGF22 binding-1; compound-only SYPRO orange thermal shift counter-screen, no protein; AC50, µM (titrated, usually from 38 µM); 1,000 tested, 2% active; AID 743019;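 active means rising signal whose fitted curve reaches the 0.54 level within the top valid dose, showing a melting point, actives reach about 13 µM in these data; inactive means the rest, including activity in the opposite direction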; further: value is where the raw curve crosses a fixed level and not half-maximal
Exocytosis CP01 – lytic granule exocytosis inhibition. shares compounds with Granule exo inh. TALL-104 cells, LAMP-1 externalization, flow cytometry; stimulated with PMA plus thapsigargin. inhibition, % at 10 µM. 1,500 tested, 11% active; in the data active means inhibition above about 60%;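 further: 0% = stimulated vehicle wells and 100% = unstimulated wells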
Starred values were filed as active, the others as inactive; i = inactive; . = not tested or not shown.

SMILES | VLA-4 inh | DAGLB inh | FGF22 binding-1 | MT1-MMP act inh | Granule exo inh | ABCB6 inh 2 | VLA-4 allo CP | DAGLB inh conf | others
CC(=O)c1cccc(-c2ccnc3c2CC(C(=O)Nc2cccc(Oc4ccccc4)c2)O3)c1 (stereo not given) | . | . | 0 | 1 | -5 | 99 | . | . | ABCB6 blocker 1=101
C/C(=N\Nc1ccc(S(N)(=O)=O)cc1[N+](=O)[O-])c1ccc2c(c1)OCO2 | . | 37* | 42 | 6 | 0 | 96 | . | 42*
O=C(N/N=C\c1cccnc1)c1cc(-c2ccc(Cl)s2)[nH]n1 | 55* | -6 | 1.3* | 3 | 0 | 99 | 8 | . | FGF22 binding-2=-0.19;SYPRO no-protein=i
CN(C)C(/C=C/Nc1ccc(C#N)cc1)=C(C#N)C#N | -22 | -1 | . | -3 | -2 | 106 | . | .
O=C(NC(C(=O)N/N=C/c1cccc2ccccc12)c1n[nH]c(=O)c2ccccc12)c1ccccc1 (stereo not given) | -4 | 39* | . | 3 | -6 | 100 | . | 40*
O=C1C(NS(=O)(=O)c2cccs2)=C(N2CCN(c3cccc(Cl)c3)CC2)C(=O)c2ccccc21 | 12 | 41* | . | 6 | 7 | 104 | . | 42*
Cc1ccc2nc(-c3ccc(NC(=S)NC4CC(C)(C)NC(C)(C)C4)cc3)sc2c1 | 54* | 1 | 43* | -6 | 88* | 97 | 31 | . | Exocytosis CP01=98*
CCCCC(=O)OCC(=O)c1[nH]c(C)c(C(=O)OCC)c1C | -15 | -4 | 0 | 5 | 0 | 91 | 2 | .
CC1(C(=O)NS(=O)(=O)c2ccc(Cl)cc2)CCN1C(=O)C1(c2ccc(Cl)cc2)CCC1 (stereo not given) | . | . | 1 | -1 | 3 | 97 | . | . | ABCB6 blocker 1=99
Cc1ccc(C)c(Cn2nnc3c(=O)[nH]c(C4CCN(C(=O)c5cccs5)CC4)nc32)c1 | 7 | 2 | . | -10 | 0 | 83 | . | .
Cc1cc(N=Nc2ccccc2)c(NCC(O)C(O)C(O)CO)cc1C (stereo not given) | -4 | 45* | 0 | 22 | -3 | 105 | . | 43*
O=c1cc(-c2ccccc2Cl)oc2c(NS(=O)(=O)c3cc(Cl)cc(Cl)c3O)ccc(O)c12 | 1 | 41* | . | -42 | -3 | 96 | . | 38*
COc1cccc(C(=O)NNc2c3ccccc3nc3ccccc23)c1 | 2 | 45* | 0 | 22 | 44 | 90 | . | 44*
COc1ccc(NS(=O)(=O)c2ccc(Cl)c(N)c2)cc1Br | 4 | -4 | 1.3* | 2 | 0 | 100 | -4 | . | FGF22 binding-2=-0.06;SYPRO no-protein=i
CC1CCN(c2ccccc2NC(=S)NC(=O)c2cccs2)CC1 | -3 | -11 | . | -18 | -2 | 106 | . | .
CCOC(=O)N1CCN(C(=O)c2cnn3c(C)c(Cc4ccc(C)cc4)c(C)nc23)CC1 | -10 | 0 | . | 1 | 0 | 111 | . | . | ABCB6 blocker 1=99
CC1(C(=O)NS(=O)(=O)c2ccc(C#N)cc2)CCN1C(=O)C1(c2ccc(Cl)cc2)CC1 (stereo not given) | . | . | 0 | 0 | 1 | 101 | . | . | ABCB6 blocker 1=100
COc1ccc(Cc2nnc(NC(=O)CSc3ccc(C)cc3)s2)cc1OC | 7 | 1 | . | -1 | -6 | 98 | . | .
C=C1CC(C(=O)N/N=C/c2ccccc2)C1 | 42 | 2 | 1 | 3 | 3 | 96 | -22 | .
Cc1ccc(-c2nnc(N)s2)cc1 | 46 | -1 | . | -1 | 7 | 69* | -4 | . | ABCB6 blocker 1=103
C[C@H]1CN([C@@H](C)CO)S(=O)(=O)c2ccc(C3=CCCC3)cc2O[C@@H]1CN(C)CC1CCOCC1 | . | . | 0 | . | . | . | . | .
CC(=O)c1ccc(NS(=O)(=O)c2ccc(N)cc2)cc1 | 7 | -1 | 25* | -1 | -1 | 104 | -3 | . | FGF22 binding-2=-0.036;SYPRO no-protein=i
CCCCCCCCCCC[C@@H](C[C@@H]1OC(=O)[C@H]1CCCCCC)OC(=O)[C@H](CC(C)C)NC=O | -10 | 49* | -5 | -9 | 5 | 95 | . | 86*
Nc1cc(Cl)ccc1C(=O)OCC(=O)N1CCCCCC1 | 14 | 1 | 0 | 1 | 1 | 97 | -10 | .
O=C(NCCNC(=O)c1ccc(-c2ccc(Cl)c(Cl)c2)o1)c1cnccn1 | -4 | 0 | 0 | 4 | 9 | 100 | . | .
SMILES | VLA-4 inh | DAGLB inh | FGF22 binding-1 | MT1-MMP act inh | Granule exo inh | ABCB6 inh 2 | VLA-4 allo CP | DAGLB inh conf | others
COc1cc(C=NNc2ccc(S(=O)(=O)Nc3ccccc3C(=O)O)cc2[N+](=O)[O-])ccc1O | 4 | 39* | 1 | 24 | 6 | 96 | . | 50*
O=c1c(O)c(-c2cc(O)c(O)c(O)c2)oc2cc(O)cc(O)c12 | 56* | 4 | 1.5* | -15 | 1 | 99 | 5 | . | FGF22 binding-2=0.12;SYPRO no-protein=i
O=C(c1cccs1)N1CCC(c2nc3c(nnn3Cc3cccc(Cl)c3)c(=O)[nH]2)CC1 | 4 | 3 | 0 | 6 | 10 | 101 | . | . | ABCB6 blocker 1=99
COC(=O)c1cc(CNC(=O)C(C)NS(=O)(=O)c2ccc(C)c(C)c2)ccc1OC (stereo not given) | 3 | 0 | 0 | -3 | -3 | 99 | 0 | .
COc1ccccc1-c1cc(C(F)(F)F)nc(S(=O)(=O)CCCC(=O)N2CCCCC2C)n1 (stereo not given) | 50* | -7 | . | -15 | 64* | 92 | 14 | . | Exocytosis CP01=4
Cc1noc(C)c1S(=O)(=O)Nc1ccc2c(c1)C(=O)N([C@H](C)CO)C[C@@H](C)[C@@H](CN(C)C(=O)Cc1ccccc1)OCCCC[C@H](C)O2 | . | . | -1 | . | . | . | . | .
CC1CCCCN1S(=O)(=O)c1ccc(N(C(=O)c2cnccn2)C(C(=O)NC2CCCC2)c2cccs2)cc1 (stereo not given) | 45 | 2 | . | -1 | 2 | 70* | 0 | . | ABCB6 blocker 1=101
O=[N+]([O-])c1cc(-c2ccccc2)cc([N+](=O)[O-])c1O | . | 43* | . | 13 | 5 | 105 | . | 53*
COc1ccc(NC(=O)Nc2cccc3c2O[C@H](CN(C)C(=O)Nc2ccccc2)[C@@H](C)CN([C@@H](C)CO)C3=O)cc1 | . | . | 0 | . | . | . | . | .
Cc1cc(=O)[nH]c(N2CCCNCC2)n1 | 7 | -4 | . | -1 | 5 | 102 | . | .

Assay outcomes (PubChem BioAssay)
